# Published values collected from several papers.
# Each line is one published result; the experiments were not run side by side.
# Target: Tyrosine-protein kinase CSK (CSK, Homo sapiens, UniProt P41240)
Compound,assay,setting,remaining binding
O=C(Nc1cnc(Oc2ccc(F)cc2)nc1)N1CCc2ncccc2[C@@H]1c1ccc(F)cc1,"cell-free assay, competition with immobilised ligand",1 µM,100%
O=C(NCC1CCOCC1)c1n[nH]cc1NC(=O)c1c(F)cccc1F,"binding, competition with immobilised ligand",1 µM,98%
CN(C)c1ncc(F)c(-c2cnn3ncccc23)n1,binding,1 µM,98%
CC(C)CC(=O)N1CCc2nc(-c3ccc(Br)cc3)nc(N(C)Cc3ccccc3)c2C1,"cell-free assay, competition with immobilised ligand",0.1 µM,100%
c1cncc(-c2cccc(Nc3nccc(NC4CCCCC4)n3)c2)c1,"binding, competition with immobilised ligand",10 µM,88%
C[C@H](NC(=O)c1cnc2n1[C@](C)(Cc1ccc(C#N)cc1)C(=O)N2c1cc(Cl)c(F)c(Cl)c1)C(=O)NC1(c2ccccn2)CC1,"cell-free assay, competition with immobilised ligand",1 µM,100%
O=C(c1ccc(Nc2ncc(Cl)c(-c3ccc(Cl)s3)n2)cc1)N1CCC(N2CCCC2)CC1,"binding, competition with immobilised ligand",1 µM,75%
CN(CCCC(F)(F)F)c1nccc(-c2cnn3ncccc23)n1,binding,1 µM,91%
CN1CCN(c2cnc3c(C4CCN(C(=O)c5ccc(OC(F)(F)F)cc5N)CC4)ncnc3c2)CC1,"cell-free assay, competition with immobilised ligand",1 µM,100%
COc1cnc(Nc2cccc(S(N)(=O)=O)c2)nc1N1CCN(c2ccccc2)CC1,"binding, competition with immobilised ligand",1 µM,100%
CC(=O)C1=C(C)N(c2cccc(C(F)(F)F)c2)C(=O)N[C@@H]1c1ccc(C#N)nc1,"cell-free assay, competition with immobilised ligand",1 µM,90%
c1cnn2ncc(-c3ccnc(N4CCC45COC5)n3)c2c1,binding,1 µM,88%
FC(F)(F)Oc1cccc(-c2cnc3ccc(-c4ccncc4)nn23)c1,"cell-free assay, competition with immobilised ligand",5 µM,86%
O=C(NCCCN1CCOCC1)c1ccc(Nc2ncc(Cl)c(-c3ccc(Cl)s3)n2)cc1,"binding, competition with immobilised ligand",1 µM,86%
C[C@@H]1CCN(c2nccc(-c3cnn4ncccc34)n2)C1,binding,1 µM,89%
O=C(c1ccc(Nc2nccc(-c3cc4ccccc4s3)n2)cc1)N1CCC(N2CCCC2)CC1,"binding, competition with immobilised ligand",1 µM,100%
CN(C)c1nccc(-c2cnn3ncccc23)n1,binding,1 µM,68%
N#Cc1ccc(Nc2ccc3[nH]c(=O)[nH]c3c2)c(Cl)c1,"cell-free assay, competition with immobilised ligand",1 µM,89%
N[C@@H]1CCN(c2nccc(-c3cnn4ncccc34)n2)C1,binding,1 µM,94%
Cc1ccc(-n2nc(C(C)(C)C)cc2NC(=O)Nc2ccc(-n3c(N)c(C(N)=O)c4nc5ccc(NCCCN)cc5nc43)cc2)cc1,"cell-free assay, competition with immobilised ligand",1 µM,0.65%
CNC(=O)[C@@H]1CC[C@@H](n2c(-c3ccc4cnccc4c3)nc3ccc(C(=O)NCc4cccc(C(N)=O)c4)cc32)C1,"binding, competition with immobilised ligand",1 µM,100%
